The source of these data is ChEMBL document CHEMBL1141140, “Antifungal agents. 11. N-substituted derivatives of 1-[(aryl)(4-aryl-1H-pyrrol-3-yl)methyl]-1H-imidazole: synthesis, anti-Candida activity, and QSAR studies” (2005).

Values after ≈ are worked out from the molar mass of the structure shown.

What all share (assay type): functional
Test [1] has as its system Candida albicans. Briefly: Ratio of the in vitro minimal inhibitory to that of bifonazole against Candida albicans (MIC(compound)/MIC(bifonazole)). An outline of the steps:
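Broth microdilution per NCCLS M27-A2 against 12 Candida albicans strains (AIDS oropharyngeal, HIV vulvovaginitis isolates, ATCC 24433 and 20891, lab strains 3153 and CA2). Inoculum ~10^4 cells/mL in RPMI 1640, pH 7.0; DMSO stocks 6.4 mg/mL, twofold dilutions 0.016–64 μg/mL; read at 24 h, 28 °C, no visible growth. Mean MIC over strains converted to μmol/mL, divided by bifonazole MIC.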

Test [2] relates to Candida albicans. Briefly: In vitro concentration causing 50% inhibition of Candida albicans with percentage of resistant strains %R = 33.33 (MIC > 64 ug/mL) at a range of 0.125-2 ug/mL.
The subject of test [3] is Candida albicans. Briefly: In vitro concentration causing 90% inhibition of Candida albicans with percentage of resistant strains %R = 33.33 (MIC > 64 ug/mL) at a range of 0.125-2 ug/mL.
The test system of test [4] is Candida albicans. The test is described as follows: In vitro minimal inhibitory concentration against Candida albicans with percentage of resistant strains %R = 33.33 (MIC > 64 ug/mL) at a range of 0.125-2 ug/mL.
Test [5] has as its system Candida albicans. The test is described as follows: In vitro concentration causing 50% inhibition of Candida albicans with percentage of resistant strains %R = 0 (MIC > 64 ug/mL) at a range of 0.016-0.5 ug/mL.
Test [6] concerns Candida albicans. The test is described as follows: In vitro minimal inhibitory concentration against Candida albicans with percentage of resistant strains %R = 0 (MIC > 64 ug/mL) at a range of 0.016-0.5 ug/mL.
Test [7] deals with Candida albicans. The test is described as follows: In vitro concentration causing 90% inhibition of Candida albicans with percentage of resistant strains %R = 0 (MIC > 64 ug/mL) at a range of 0.016-0.5 ug/mL.
Test [8] concerns Candida albicans. The test is described as follows: In vitro minimal inhibitory concentration against Candida albicans with percentage of resistant strains %R = 50 (MIC > 64 ug/mL) at a range of 2-16 ug/mL.
Test [9] concerns Candida albicans. The test is described as follows: In vitro concentration causing 50% inhibition of Candida albicans with percentage of resistant strains %R = 50 (MIC > 64 ug/mL) at a range of 2-16 ug/mL.
The subject of test [10] is Candida albicans. The test is described as follows: In vitro concentration causing 90% inhibition of Candida albicans with percentage of resistant strains %R = 50 (MIC > 64 ug/mL) at a range of 2-16 ug/mL.

As for `Nc1ccc(-c2c[nH]cc2C(c2ccc(Cl)cc2Cl)n2ccnc2)cc1` (stereo not given), the Ratio with Candida albicans [1] is reported as 28.

The molecule `C=CCn1cc(-c2ccc(Cl)cc2)c(C(c2ccc(Cl)cc2Cl)n2ccnc2)c1` (stereo not given) yielded an MIC50 against Candida albicans [2] of 0.5 µg/mL (≈ 1.13 µM). In addition, in the test with Candida albicans [1], the Ratio is listed as 0.15. In the test on Candida albicans [3], this molecule yielded an MIC90 of 2 µg/mL (≈ 4.52 µM). This molecule showed an MIC with Candida albicans [4] of 0.73 µg/mL (≈ 1.65 µM).

For `Cc1ccc(C(c2ccn(-c3ccc(Cl)cc3)c2)n2ccnc2)cc1` (stereo not given), in the test on Candida albicans [1], the Ratio was found to be 1.1.

On to `CC(Cc1ccc(Cl)cc1Cl)n1ccnc1.COc1ccccc1` (stereo not given), for which the Ratio in the test on Candida albicans [1] stood at 1.

In the case of `Cn1cc(-c2ccccc2)c(C(c2cccc3ccccc23)n2ccnc2)c1` (stereo not given), the Ratio in the test with Candida albicans [1] came out at 6.

Take `c1ccc(-c2c[nH]cc2C(c2cccc3ccccc23)n2ccnc2)cc1` (stereo not given): the Ratio in the test on Candida albicans [1] was found to be 1.7.

Regarding `CCCn1cc(-c2ccc(Cl)cc2)c(C(c2ccccc2)n2ccnc2)c1` (stereo not given), in the test with Candida albicans [5], the MIC50 worked out at 0.016 µg/mL (≈ 0.0426 µM). Besides, in the test with Candida albicans [6], the MIC was 0.096 µg/mL (≈ 0.255 µM). Moreover, the Ratio in the test on Candida albicans [1] turned out to be 0.023. Also, the MIC90 with Candida albicans [7] is 0.032 µg/mL (≈ 0.0851 µM).

Take `FC(F)(F)c1ccc(-c2c[nH]cc2C(c2ccc(Cl)cc2Cl)n2ccnc2)cc1` (stereo not given): the Ratio in the test with Candida albicans [1] is listed as 2.2.

On to `COc1ccc(C(Cc2cccc(F)c2)n2ccnc2)cc1` (stereo not given), for which the Ratio in the test with Candida albicans [1] was 51.

On to `COc1ccc(C(Cc2ccccc2Cl)n2ccnc2)cc1` (stereo not given), for which the Ratio with Candida albicans [1] is recorded as 63.

For the molecule `COc1ccc(C(Cc2ccccc2F)n2ccnc2)cc1` (stereo not given), in the test on Candida albicans [1], the Ratio came out at 49.

Regarding `c1ccc(-c2c[nH]cc2C(c2ccc3ccccc3c2)n2ccnc2)cc1` (stereo not given), the Ratio with Candida albicans [1] was 3.8.

Turning to `C=CCn1cc(-c2ccc(Cl)cc2)c(C(c2ccccc2)n2ccnc2)c1` (stereo not given), the MIC50 with Candida albicans [5] came to 0.016 µg/mL (≈ 0.0428 µM). In the test on Candida albicans [6], this molecule yielded an MIC of 0.082 µg/mL (≈ 0.219 µM). In addition, the Ratio with Candida albicans [1] is listed as 0.019. This molecule also displayed an MIC90 in the test on Candida albicans [7] of 0.25 µg/mL (≈ 0.669 µM).

On to `N#Cc1ccc(-c2c[nH]cc2C(c2ccc(Cl)cc2Cl)n2ccnc2)cc1` (stereo not given), for which the Ratio in the test on Candida albicans [1] was 4.3.

`COc1ccc(C(Cc2cccc(-n3cccc3)c2)n2ccnc2)cc1` (stereo not given): in the test on Candida albicans [1], the Ratio is given as 45.

Regarding `COc1ccc(C(Cc2ccc([N+](=O)[O-])cc2)n2ccnc2)cc1` (stereo not given), the Ratio with Candida albicans [1] is given as 17.

Turning to `Fc1ccc(C(c2ccn(-c3ccc(F)cc3)c2)n2ccnc2)cc1` (stereo not given), the Ratio in the test with Candida albicans [1] is on record as 1.4.

As for `Fc1ccc(-n2ccc(C(c3ccc(Cl)cc3)n3ccnc3)c2)cc1` (stereo not given), the Ratio in the test on Candida albicans [1] turned out to be 2.7.

Regarding `COc1ccc(C(Cc2ccc(F)cc2)n2ccnc2)cc1` (stereo not given), the Ratio in the test on Candida albicans [1] came out at 23.

For the molecule `Fc1ccc(C(c2ccn(-c3ccc(Cl)cc3)c2)n2ccnc2)cc1` (stereo not given), the Ratio with Candida albicans [1] worked out at 2.8.

Turning to `Clc1ccc(C(c2ccn(-c3ccc(Cl)cc3)c2)n2ccnc2)cc1` (stereo not given), the Ratio in the test with Candida albicans [1] is recorded as 7.3.

Turning to `COc1ccc(C(Cc2ccccc2-n2cccc2)n2ccnc2)cc1` (stereo not given), the Ratio with Candida albicans [1] amounted to 7.8.

In turn, `Clc1ccc(-c2cn(-c3ccccc3)cc2C(c2ccccc2)n2ccnc2)cc1` (stereo not given) had an MIC in the test with Candida albicans [8] of 7 µg/mL (≈ 17.1 µM). In addition, in the test with Candida albicans [9], the MIC50 worked out at 4 µg/mL (≈ 9.76 µM). This molecule also registered an MIC90 in the test with Candida albicans [10] of 16 µg/mL (≈ 39 µM). Besides, in the test with Candida albicans [1], the Ratio was 1.5.

What is called MIC50 is the lowest concentration that inhibits either 50% of growth or 50% of the strains tested, depending on the study. High values mean weaker potency, low ones greater potency. The MIC90 is an inhibitory concentration at the 90% level, which refers to growth in some studies and to a panel of isolates in others. For orientation: MIC means the lowest concentration that inhibits growth of the organism. Read a high MIC as a need for much substance.
